Source: PubChem BioAssay
Hits are enriched below; roughly 2.4% of the tested compounds scored in any of these assays.
S1P4 antag: antagonists of human S1P4 receptor; 220,000 compounds, 0.26% hits; O95977; inhibition, % at 4.98 µM; S1P4-expressing cells, antagonist mode, reporter read-out; in the data active = inhibition above about 29%;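 also: 0% = wells stimulated with agonist and 100% = vehicle wells without agonist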
NPY Y2 blocker: blocks the human neuropeptide Y Y2 receptor. P49146. NPY-Y2 expressing cells, antagonist mode. inhibition, % at 2.7 µM. 140,000 compounds, 0.99% hits. AID 793;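 also: 0% = vehicle with agonist challenge and 100% = reference antagonist with challenge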
S1P4 ag: agonists of human S1P4 receptor. AID 1509. activation, % at 4.98 µM. S1P4-expressing cell line, agonist reporter assay. O95977. 220,000 compounds, 0.35% hits; in the data active = activation above about 11%;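 also: 0% = DMSO vehicle and 100% = reference agonist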
NPY-Y1 antag: blocks the human neuropeptide Y Y1 receptor. P25929. HEK293-CNG Y1 cells, membrane potential fluorescence; NPY at EC95, then isoproterenol. inhibition, % at 3.6 µM. 200,000 compounds, 1% hits. AID 1040;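 active = inhibition above the campaign mean inhibition of all tested compounds plus 3 SD, cut at about 20% in these data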;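 also: 0% = DMSO wells given NPY plus isoproterenol and 100% = isoproterenol alone without NPY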
Target sequence (P25929 whole entry, looked up): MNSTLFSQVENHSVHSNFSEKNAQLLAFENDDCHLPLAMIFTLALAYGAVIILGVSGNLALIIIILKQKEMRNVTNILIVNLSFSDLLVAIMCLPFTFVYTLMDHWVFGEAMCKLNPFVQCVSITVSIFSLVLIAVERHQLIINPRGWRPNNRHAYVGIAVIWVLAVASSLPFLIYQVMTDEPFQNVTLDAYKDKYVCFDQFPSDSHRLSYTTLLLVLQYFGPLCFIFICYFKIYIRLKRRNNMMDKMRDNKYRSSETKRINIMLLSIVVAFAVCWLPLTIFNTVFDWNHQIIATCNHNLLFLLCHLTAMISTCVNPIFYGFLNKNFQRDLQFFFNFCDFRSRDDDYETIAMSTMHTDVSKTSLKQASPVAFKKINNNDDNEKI
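Assay system: HEK293 Y1/CNG channel cell line; Doses: single compound dose of 3.6 µM, 0.4% DMSO; Timing: dye 3 h, compound 60 min room temperature, stimulation 45 min; Technique: Membrane-potential fluorescent dye readout; Measure: % inhibition of NPY effect.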
NPY1 pot ag: potentiates or activates human NPY-Y1 receptor | P25929 | NPY-Y1 expressing cells, potentiator/agonist activation | activation, % at 3.6 µM | 220,000 compounds, 0.37% hits | AID 1304; in the data active = activation above about 33%, passing the limit was not always enough;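 also: cells stimulated with NPY at EC10 then isoproterenol at EC100; 0% = low agonist plus stimulus and 100% = saturating agonist plus stimulus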
NPY2 pot ag: human NPY-Y2 potentiation or agonism, primary screen. AID 1359. P49146. activation, % at 3.6 µM. cells expressing NPY-Y2, potentiator/agonist read-out. 220,000 compounds, 0.45% hits; in the data active = activation above about 27%;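 also: cells stimulated with NPY near EC25 plus isoproterenol at EC100; 0% = vehicle plus submaximal agonist and 100% = vehicle plus saturating agonist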
NPY-Y1 ant conf: confirmation of human neuropeptide Y receptor Y1 antagonists. shares compounds with NPY-Y1 antag. HEK293-CNG NPY-Y1, membrane potential fluorescence, cAMP; NPY challenge against isoproterenol-raised cAMP. inhibition, % at 3.6 µM. 1,200 compounds, 21% hits. AID 1254; in the data active = inhibition above about 20%;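 also: 0% = vehicle with agonist plus stimulus and 100% = stimulus alone without agonist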
NPY2 antag ctr: counter-screen for NPY-Y1 antagonists: human NPY-Y2 antagonism | shares compounds with NPY-Y1 antag | HEK293 NPY-Y2 CNG membrane potential fluorescence; cells given NPY, then isoproterenol | inhibition, % at 3.6 µM | 1,200 compounds, 28% hits | AID 1255;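 also: 0% = DMSO with agonist challenge and 100% = reference antagonist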
NPY-Y2 pot conf: confirmation of human NPY-Y2 receptor potentiators or agonists; cell-based NPY-Y2 potentiator/agonist assay; AID 1539; 450 compounds, 20% hits; shares compounds with NPY2 pot ag; activation, % at 3.6 µM; in the data active = activation above about 33%
NPY-Y1 potentiator: NPY-Y1 potentiation or agonism as NPY-Y2 counter-screen; AID 1651; Y1 HEK293-CNG cells, membrane potential fluorescence; activation, % at 3.6 µM; shares compounds with NPY2 pot ag; 450 compounds, 20% hits; in the data active = activation above about 45%;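 also: cells stimulated with submaximal NPY then isoproterenol with phosphodiesterase inhibitor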
NPY-Y1 ag 2: counter-screen for NPY-Y2 potentiators: agonists of human NPY-Y1; shares compounds with NPY2 pot ag; HEK293 Y1-CNGC, membrane potential fluorescence, agonism; activation, % at 3.6 µM; 450 compounds, 37% hits; AID 1702;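 active = activation above the mean of DMSO-only control wells plus 3 SD, cut at about 18% in these data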;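 also: cells stimulated with 1 µM isoproterenol plus the PDE inhibitor Ro 20-1724; 0% = isoproterenol with DMSO and no NPY and 100% = 40 nM NPY; Y1 agonists lower the membrane potential dye signal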
CNGC inhibitor: cyclic nucleotide gated channel inhibition as counter-screen; shares compounds with NPY2 pot ag; HEK293-CNG parental, isoproterenol cAMP, membrane potential fluorescence; inhibition, % at 3.6 µM; 450 compounds, 32% hits; AID 1703;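 active = inhibition above the control-well mean plus 3 SD of those wells, cut at about 22% in these data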;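 also: 0% = DMSO with isoproterenol and 100% = DMSO without isoproterenol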
NPY-Y2 ag 2: activates human NPY-Y2 receptor in potentiator counter-screen | 450 compounds, 56% hits | activation, % at 3.6 µM | HEK293 Y2/CNGC cells, membrane potential fluorescence, agonist mode | shares compounds with NPY2 pot ag | AID 1710;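 active = activation above the mean of solvent-only control wells plus 3 SD, cut at about 10% in these data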;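 also: cells stimulated by isoproterenol with no NPY added so direct agonism is tested; 0% = DMSO with isoproterenol alone and 100% = NPY at EC100 plus isoproterenol; agonism lowers probe fluorescence through less cAMP and CNG channel opening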
S1P4 agonist cf: confirmation of human S1P4 receptor agonists | S1P4 agonist cell-based reporter assay | 740 compounds, 7% hits | shares compounds with S1P4 ag | activation, % at 4.98 µM | AID 1523; in the data active = activation above about 12%;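 also: 0% = vehicle and 100% = full reference agonist response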
S1P1 ag: counter-screen for S1P4 agonists: agonists of human S1P1. shares compounds with S1P4 ag. S1P1 agonist cell-based assay, activation. 740 compounds, 4% hits. activation, % at 4.98 µM; in the data active = activation above about 21%;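 also: 0% = vehicle wells and 100% = reference agonist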
S1P4 antag conf: human S1P4 antagonism, confirmation; shares compounds with S1P4 antag; S1P4-expressing cell line, antagonist mode, reporter read-out; inhibition, % at 4.98 µM; 520 compounds, 71% hits; in the data active = inhibition above about 30%
S1P1 antagonist: blocks human S1P1, counter-screen for S1P4 antagonists | shares compounds with S1P4 antag | cell-based S1P1 antagonist counterscreen, inhibition | inhibition, % at 4.98 µM | 520 compounds, 37% hits | AID 1564; in the data active = inhibition above about 40%;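 also: receptor stimulated with S1P near its EC80; 0% = agonist stimulated wells and 100% = vehicle only wells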
Starred values were filed as active, the others as inactive; / = no result shown. Rule as the data show it, unless noted: active = inhibition above about 17%; inactive = the rest.

SMILES | S1P4 antag | NPY Y2 blocker | S1P4 ag | NPY-Y1 antag | NPY1 pot ag | NPY2 pot ag | NPY-Y1 ant conf | NPY2 antag ctr | others
CCC1(C)Cc2ccccc2-c2nc(NCCCO)[nH]c(=O)c21 (configuration not stated) | -10 | / | -1 | / | 19 | -4 | / | /
Cc1ccc(-n2ncc3c(SCc4cccnc4)ncnc32)c(C)c1 | -6 | / | 0 | 25* | -9 | 33* | 13 | 6 | NPY-Y2 pot conf=-17;NPY-Y1 potentiator=-60;NPY-Y1 ag 2=-50;CNGC inhibitor=-27;NPY-Y2 ag 2=-23
O=C(NC1CCCCC1)C(c1ccncc1)N(Cc1ccc2c(c1)OCO2)C(=O)C(F)(F)F (configuration not stated) | -4 | 9 | -1 | 21* | -20 | -4 | 9 | 5
COc1ccc2c(c1)c(C(O)CN1CCC(Cc3ccccc3)CC1)c(C)n2C (configuration not stated) | -7 | 12 | 2 | 21* | 0 | 2 | 10 | 10
O=C(Nc1ccccc1)C1=C[C@H](c2csc3ccccc23)C[C@H](OCc2ccc(CO)cc2)O1 | -19 | / | 16* | 26* | -3 | -15 | 9 | 8 | S1P4 agonist cf=-1;S1P1 ag=0
OC(COc1ccc(CNCCc2ccc(C(F)(F)F)cc2)cc1)CN1CCCCC1 (configuration not stated) | 30* | / | -2 | 25* | -17 | -17 | 16 | 18* | S1P4 antag conf=41*;S1P1 antagonist=28
CC(C)OCCCn1c(=NC(=O)c2ccncc2)c(C#N)cc2c(=O)n3ccccc3nc21 | -12 | 2 | 4 | 6 | -7 | 6 | / | /
COc1ccc(N=c2oc3cc(O)ccc3cc2C(=O)NCC2CCCO2)cc1 (configuration not stated) | -20 | 17 | 12* | 33* | -17 | -9 | 11 | 6 | S1P4 agonist cf=2;S1P1 ag=-3
N=c1n(CCN2CCCC2)c2ccccc2n1CC(O)c1ccc(Cl)c(Cl)c1 (configuration not stated) | 38* | / | 55* | 43* | -33 | -28 | 16 | 29* | S1P4 agonist cf=-3;S1P1 ag=-14;S1P4 antag conf=71*;S1P1 antagonist=60*
O=C(CN(CCc1ccccc1)S(=O)(=O)c1ccc(Br)cc1)N/N=C/c1ccccc1C(=O)O | -5 | / | 0 | -2 | -16 | 2 | / | /
Cc1ccccc1N1CCN(c2ncnc3c2cnn3Cc2ccc(Cl)cc2)CC1 | -6 | 7 | -1 | 29* | -37 | -8 | 10 | 17*
CC1(C)NC(=O)N(CCOCCOc2ccccc2-c2ccccc2)C1=O | 6 | / | 0 | 6 | 28 | 17 | / | /
O=Cc1cc(N=Nc2cccc(C(=O)O)c2)ccc1O | 7 | / | 1 | -4 | 14 | -1 | / | /
CC(=O)c1ccc(OC(=O)CCc2nc3ccccc3s2)cc1 | 3 | / | 0 | 3 | 14 | 18 | / | /
COc1ccc(C2=NN(C(=O)c3cccc([N+](=O)[O-])c3)C(c3cccc([N+](=O)[O-])c3)C2)cc1 (configuration not stated) | -1 | 4 | -2 | 3 | -7 | 3 | / | /
CCC(C)(C)n1nnnc1C(c1cccnc1)N1CCN(c2cccc(C(F)(F)F)c2)CC1 (configuration not stated) | -7 | 17 | 15* | 25* | 2 | -7 | 14 | 8 | S1P4 agonist cf=0;S1P1 ag=-9
c1coc(Cn2c(-c3ccco3)nc3ccccc32)c1 | -5 | 8 | -1 | -7 | -20 | 5 | / | /
Cc1cc(C)nc(NC(=O)c2cc(Br)ccc2Cl)n1 | -18 | / | 0 | 0 | -41 | -2 | / | /
COc1ccc(CCNS(=O)(=O)c2ccc(N3CCCC3=O)cc2)cc1 | -13 | 4 | 2 | 12 | -29 | -20 | / | /
